Assay results: ChEMBL document CHEMBL1152173, “Synthesis and in vitro evaluation of the antifungal activities of dihydropyrimidinones” (2008)
Values after ≈ are worked out from the molar mass of the structure shown. Active and inactive are the calls of the source. No cut-off for these calls is given here.

Columns and labels:
Trichoderma koningii [1] = assay: Antifungal activity against Trichoderma koningii assessed as radial growth at 1% after 72 hrs by poison food technique of Flack relative to control; type: functional
Outline: (§1)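 Acetone stock added to molten sterilized PDA to final 0.5–7%, plated in 90 mm dishes with compound-free plates as control. Each plate was inoculated with a 9 mm disc from a 4-day-old culture, incubated at 25 ± 1 °C, and colony diameter measured at 24 h intervals. % inhibition = (control − treatment)/control × 100; three replicates averaged.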

Trichoderma koningii [2] = assay: Antifungal activity against Trichoderma koningii assessed as radial growth at 3% after 72 hrs by poison food technique of Flack relative to control; type: functional; outline: as §1
Trichoderma koningii [3] = assay: Antifungal activity against Trichoderma koningii assessed as radial growth at 5% after 72 hrs by poison food technique of Flack relative to control; type: functional; outline: as §1
Trichoderma koningii [4] = assay: Antifungal activity against Trichoderma koningii assessed as radial growth at 7% after 72 hrs by poison food technique of Flack relative to control; type: functional; outline: as §1
Trichoderma hamatum [5] = assay: Antifungal activity against Trichoderma hamatum assessed as radial growth at 0.5% after 24 hrs by poison food technique of Flack relative to control; type: functional
Trichoderma hamatum [6] = assay: Antifungal activity against Trichoderma hamatum assessed as radial growth at 1% after 24 hrs by poison food technique of Flack relative to control; type: functional
Trichoderma hamatum [7] = assay: Antifungal activity against Trichoderma hamatum assessed as radial growth at 3% after 24 hrs by poison food technique of Flack relative to control; type: functional
Trichoderma hamatum [8] = assay: Antifungal activity against Trichoderma hamatum assessed as radial growth at 5% after 24 hrs by poison food technique of Flack relative to control; type: functional; outline: as §1
Trichoderma hamatum [9] = assay: Antifungal activity against Trichoderma hamatum assessed as radial growth at 7% after 24 hrs by poison food technique of Flack relative to control; type: functional; outline: as §1
Trichoderma hamatum [10] = assay: Antifungal activity against Trichoderma hamatum assessed as radial growth at 0.5% after 48 hrs by poison food technique of Flack relative to control; type: functional
Trichoderma hamatum [11] = assay: Antifungal activity against Trichoderma hamatum assessed as radial growth at 1% after 48 hrs by poison food technique of Flack relative to control; type: functional
Trichoderma hamatum [12] = assay: Antifungal activity against Trichoderma hamatum assessed as radial growth at 3% after 48 hrs by poison food technique of Flack relative to control; type: functional
Trichoderma hamatum [13] = assay: Antifungal activity against Trichoderma hamatum assessed as radial growth at 0.5% after 72 hrs by poison food technique of Flack relative to control; type: functional
Trichoderma hamatum [14] = assay: Antifungal activity against Trichoderma hamatum assessed as radial growth at 1% after 72 hrs by poison food technique of Flack relative to control; type: functional
Trichoderma hamatum [15] = assay: Antifungal activity against Trichoderma hamatum assessed as radial growth at 3% after 72 hrs by poison food technique of Flack relative to control; type: functional
Trichoderma hamatum [16] = assay: Antifungal activity against Trichoderma hamatum assessed as radial growth at 5% after 72 hrs by poison food technique of Flack relative to control; type: functional; outline: as §1
Trichoderma hamatum [17] = assay: Antifungal activity against Trichoderma hamatum assessed as radial growth at 7% after 72 hrs by poison food technique of Flack relative to control; type: functional; outline: as §1
Trichoderma koningii [18] = assay: Antifungal activity against Trichoderma koningii assessed as radial growth at 0.5% after 24 hrs by poison food technique of Flack relative to control; type: functional; outline: as §1
Trichoderma koningii [19] = assay: Antifungal activity against Trichoderma koningii assessed as radial growth at 1% after 24 hrs by poison food technique of Flack relative to control; type: functional; outline: as §1
Trichoderma koningii [20] = assay: Antifungal activity against Trichoderma koningii assessed as radial growth at 3% after 24 hrs by poison food technique of Flack relative to control; type: functional; outline: as §1
Trichoderma koningii [21] = assay: Antifungal activity against Trichoderma koningii assessed as radial growth at 5% after 24 hrs by poison food technique of Flack relative to control; type: functional; outline: as §1
Trichoderma koningii [22] = assay: Antifungal activity against Trichoderma koningii assessed as radial growth at 7% after 24 hrs by poison food technique of Flack relative to control; type: functional; outline: as §1
Trichoderma koningii [23] = assay: Antifungal activity against Trichoderma koningii assessed as radial growth at 0.5% after 48 hrs by poison food technique of Flack relative to control; type: functional; outline: as §1
Trichoderma koningii [24] = assay: Antifungal activity against Trichoderma koningii assessed as radial growth at 1% after 48 hrs by poison food technique of Flack relative to control; type: functional; outline: as §1
Trichoderma koningii [25] = assay: Antifungal activity against Trichoderma koningii assessed as radial growth at 3% after 48 hrs by poison food technique of Flack relative to control; type: functional; outline: as §1
Trichoderma koningii [26] = assay: Antifungal activity against Trichoderma koningii assessed as radial growth at 5% after 48 hrs by poison food technique of Flack relative to control; type: functional; outline: as §1
Trichoderma koningii [27] = assay: Antifungal activity against Trichoderma koningii assessed as radial growth at 0.5% after 72 hrs by poison food technique of Flack relative to control; type: functional; outline: as §1
Trichoderma hamatum [28] = assay: Antifungal activity against Trichoderma hamatum assessed as radial growth at 7% after 24 hrs by poison food technique of Flack; type: functional, organism-based
Outline: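 Poisoned-food method: acetone stock mixed into molten sterilized potato dextrose agar to final 0.5, 1, 3, 5 or 7%, poured into 90 mm plates. Plates were inoculated with a 9 mm mycelial disc from a 4-day-old pure culture and incubated at 25 ± 1 °C. Colony diameter (mm) was read every 24 h; mean of three replicates.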

Aspergillus niger [29] = assay: Antifungal activity against Aspergillus niger assessed as radial growth at 0.5% after 24 hrs by poison food technique of Flack relative to control; type: functional
Aspergillus niger [30] = assay: Antifungal activity against Aspergillus niger assessed as radial growth at 1% after 24 hrs by poison food technique of Flack relative to control; type: functional
Aspergillus niger [31] = assay: Antifungal activity against Aspergillus niger assessed as radial growth at 3% after 24 hrs by poison food technique of Flack relative to control; type: functional
Aspergillus niger [32] = assay: Antifungal activity against Aspergillus niger assessed as radial growth at 5% after 24 hrs by poison food technique of Flack relative to control; type: functional
Aspergillus niger [33] = assay: Antifungal activity against Aspergillus niger assessed as radial growth at 7% after 24 hrs by poison food technique of Flack relative to control; type: functional
Aspergillus niger [34] = assay: Antifungal activity against Aspergillus niger assessed as radial growth at 0.5% after 48 hrs by poison food technique of Flack relative to control; type: functional
Aspergillus niger [35] = assay: Antifungal activity against Aspergillus niger assessed as radial growth at 1% after 48 hrs by poison food technique of Flack relative to control; type: functional
Aspergillus niger [36] = assay: Antifungal activity against Aspergillus niger assessed as radial growth at 3% after 48 hrs by poison food technique of Flack relative to control; type: functional
Aspergillus niger [37] = assay: Antifungal activity against Aspergillus niger assessed as radial growth at 5% after 48 hrs by poison food technique of Flack relative to control; type: functional
Aspergillus niger [38] = assay: Antifungal activity against Aspergillus niger assessed as radial growth at 7% after 48 hrs by poison food technique of Flack relative to control; type: functional
Aspergillus niger [39] = assay: Antifungal activity against Aspergillus niger assessed as radial growth at 0.5% after 72 hrs by poison food technique of Flack relative to control; type: functional
Aspergillus niger [40] = assay: Antifungal activity against Aspergillus niger assessed as radial growth at 1% after 72 hrs by poison food technique of Flack relative to control; type: functional
Aspergillus niger [41] = assay: Antifungal activity against Aspergillus niger assessed as radial growth at 5% after 72 hrs by poison food technique of Flack relative to control; type: functional
Aspergillus niger [42] = assay: Antifungal activity against Aspergillus niger assessed as radial growth at 7% after 72 hrs by poison food technique of Flack relative to control; type: functional
Trichoderma hamatum [43] = assay: Antifungal activity against Trichoderma hamatum; type: functional
Trichoderma koningii [44] = assay: Antifungal activity against Trichoderma koningii; type: functional
Aspergillus niger [45] = assay: Antifungal activity against Aspergillus niger; type: functional

MIC (Trichoderma hamatum [43]): 0.025 µg/mL (≈ 0.0905 µM)
MIC (Trichoderma koningii [44]): 0.025 µg/mL (≈ 0.0905 µM)
MIC (Aspergillus niger [45]): 0.35 µg/mL (≈ 1.27 µM)
SMILES: CCOC(=O)C1=C(C)NC(=S)NC1c1ccccc1 (stereo not given)
inhibition (INH) (Trichoderma koningii [1]): 0%
inhibition (INH) (Trichoderma koningii [2]): 62.71%
inhibition (INH) (Trichoderma koningii [3]): 79.82%
inhibition (INH) (Trichoderma koningii [4]): 84.42%
inhibition (INH) (Trichoderma hamatum [5]): 17.13%
inhibition (INH) (Trichoderma hamatum [6]): 47.78%
inhibition (INH) (Trichoderma hamatum [7]): 67.13%
inhibition (INH) (Trichoderma hamatum [8]): 89.18%
inhibition (INH) (Trichoderma hamatum [9]): 100%
inhibition (INH) (Trichoderma hamatum [10]): 8.81%
inhibition (INH) (Trichoderma hamatum [11]): 18.65%
inhibition (INH) (Trichoderma hamatum [12]): 67.62%
inhibition (INH) (Trichoderma hamatum [13]): 0%
inhibition (INH) (Trichoderma hamatum [14]): 0%
inhibition (INH) (Trichoderma hamatum [15]): 37.65%
inhibition (INH) (Trichoderma hamatum [16]): 94.96%
inhibition (INH) (Trichoderma hamatum [17]): 95.98%
inhibition (INH) (Trichoderma koningii [18]): 0%
inhibition (INH) (Trichoderma koningii [19]): 0%
inhibition (INH) (Trichoderma koningii [20]): 56.03%
inhibition (INH) (Trichoderma koningii [21]): 89.2%
inhibition (INH) (Trichoderma koningii [22]): 91.34%
inhibition (INH) (Trichoderma koningii [23]): 0%
inhibition (INH) (Trichoderma koningii [24]): 0%
inhibition (INH) (Trichoderma koningii [25]): 68.08%
inhibition (INH) (Trichoderma koningii [26]): 87.34%
inhibition (INH) (Trichoderma koningii [27]): 0%
Activity (Trichoderma hamatum [28]): Active
inhibition (INH) (Aspergillus niger [29]): 0%
inhibition (INH) (Aspergillus niger [30]): 0%
inhibition (INH) (Aspergillus niger [31]): 33.33%
inhibition (INH) (Aspergillus niger [32]): 33.33%
inhibition (INH) (Aspergillus niger [33]): 100%
inhibition (INH) (Aspergillus niger [34]): 0%
inhibition (INH) (Aspergillus niger [35]): 0%
inhibition (INH) (Aspergillus niger [36]): 47.81%
inhibition (INH) (Aspergillus niger [37]): 54.54%
inhibition (INH) (Aspergillus niger [38]): 100%
inhibition (INH) (Aspergillus niger [39]): 0%
inhibition (INH) (Aspergillus niger [40]): 0%
inhibition (INH) (Aspergillus niger [41]): 55.63%
inhibition (INH) (Aspergillus niger [42]): 100%
